From ChEMBL document CHEMBL3232972, “Synthesis and biological evaluation of some novel pyrido[1,2-a]pyrimidin-4-ones as antimalarial agents” (Eur J Med Chem, 2014)

Tested on: Plasmodium falciparum
Test: Antimalarial activity against erythrocytic stages of chloroquine-sensitive Plasmodium falciparum 3D7 infected in human O-positive erythrocytes after 48 hrs by SYBR Green-I fluorescence-based method
Format: functional, organism-based
Conditions: 3D7, 48 h
Work on COc1ccc(-c2ccc3ncc(C(=O)NCc4cccc(F)c4)c(=O)n3c2)cc1 yielded an IC50 greater than 100 µM. With COc1ccc(-c2ccc3ncc(C(=O)NCC4CCCO4)c(=O)n3c2)cc1 (configuration not stated) the IC50 was 100 µM. CC(C)N(Cc1ccccc1)C(=O)Nc1cnc2ccccn2c1=O gave an IC50 of 70 µM. O=C(NC1CCN(Cc2ccccc2)CC1)c1cnc2ccccn2c1=O showed an IC50 greater than 100 µM. For O=C(NCc1ccc(C(F)(F)F)cc1)Nc1cnc2ccc(Cl)cn2c1=O, the IC50 was greater than 100 µM. In the case of Cc1noc(C)c1NC(=O)c1cnc2ccccn2c1=O, the IC50 is reported as greater than 100 µM. In the case of NC(=O)[C@H](Cc1ccccc1)NC(=O)Nc1cnc2ccccn2c1=O, the IC50 is reported as greater than 100 µM. In the case of O=C(NCc1cccc(C(F)(F)F)c1)Nc1cnc2ccc(Cl)cn2c1=O, the IC50 is reported as greater than 100 µM. Molecule Cc1ccn2c(=O)c(NC(=O)N(Cc3ccccc3)C(C)C)cnc2c1 has an IC50 greater than 100 µM. O=C(Nc1ncccc1OCc1ccccc1)Nc1cnc2ccccn2c1=O gave an IC50 greater than 100 µM. CCOC(=O)[C@H](Cc1ccccc1)NC(=O)Nc1cnc2ccccn2c1=O gave an IC50 greater than 100 µM. In the case of COc1ccc(-c2ccc3ncc(C(=O)NCc4ccc(C(F)(F)F)cc4)c(=O)n3c2)cc1, the IC50 is reported as greater than 100 µM. Molecule O=C(Nc1cnc2ccc(Cl)cn2c1=O)N1CCN(C(=O)c2ccco2)CC1 has an IC50 greater than 100 µM. Work on O=C(NCc1ccc(C(F)(F)F)cc1)c1cnc2ccccn2c1=O yielded an IC50 of 37 µM. In the case of N#C[C@H](Cc1ccccc1)NC(=O)Nc1cnc2ccccn2c1=O, the IC50 is reported as greater than 100 µM. With CC(C)N(Cc1ccccc1)C(=O)Nc1cnc2ccc(Cl)cn2c1=O the IC50 was greater than 100 µM. For CC(C)(C)OC(=O)N1CCN(C(=O)Nc2cnc3ccc(Cl)cn3c2=O)CC1, the IC50 was greater than 100 µM. Work on O=C(NCc1cccs1)Nc1cnc2ccc(Cl)cn2c1=O yielded an IC50 greater than 100 µM. With O=C(NCc1ccc(C(F)(F)F)cc1)Nc1cnc2ccccn2c1=O the IC50 was greater than 100 µM. With CC(C)C[C@H](NC(=O)Nc1cnc2ccccn2c1=O)C(N)=O the IC50 was greater than 100 µM. With COCCNC(=O)Nc1cnc2ccc(Cl)cn2c1=O the IC50 was greater than 100 µM. In the case of CCCCCOc1cccnc1NC(=O)c1cnc2ccccn2c1=O, the IC50 is reported as greater than 100 µM. Work on O=C(NCc1ccccc1C(F)(F)F)c1cnc2ccccn2c1=O yielded an IC50 greater than 100 µM. For O=C(Nc1cnc2ccccn2c1=O)OCc1ccc2c(c1)OCO2, the IC50 was greater than 100 µM. In the case of O=C(NCc1ccccc1C(F)(F)F)Nc1cnc2ccccn2c1=O, the IC50 is reported as 100 µM. Work on O=C(NCc1cccc(F)c1)c1cnc2ccccn2c1=O yielded an IC50 of 43 µM. Work on CC(C)C[C@@H](C#N)NC(=O)Nc1cnc2ccccn2c1=O yielded an IC50 greater than 100 µM. In the case of COc1ccc(C(C)NC(=O)c2cnc3ccccn3c2=O)cc1 (configuration not stated), the IC50 is reported as greater than 100 µM. O=C(Nc1cnc2ccccn2c1=O)OCc1cccc(F)c1 gave an IC50 of 33 µM. In the case of O=C(Nc1cnc2ccc(Cl)cn2c1=O)OCc1cccc(F)c1, the IC50 is reported as greater than 100 µM. With Cc1ccn2c(=O)c(C(=O)NCc3ccc(C(F)(F)F)cc3)cnc2c1 the IC50 was 70 µM. Work on O=C(NCc1ccc(F)cc1F)c1cnc2ccccn2c1=O yielded an IC50 of 59 µM. O=C(NCc1cccc(C(F)(F)F)c1)c1cnc2ccccn2c1=O gave an IC50 of 65 µM. For O=C(c1cnc2ccccn2c1=O)N(Cc1ccccc1F)C1CC1, the IC50 was greater than 100 µM. With O=C(NCCN1CCOCC1)c1cnc2ccccn2c1=O the IC50 was greater than 100 µM. O=C(NCCC(c1ccccc1)c1ccccc1)Nc1cnc2ccccn2c1=O gave an IC50 greater than 100 µM. O=C(NCc1ccccc1C(F)(F)F)Nc1cnc2ccc(Cl)cn2c1=O showed an IC50 greater than 100 µM. In the case of O=C(NC1CC1)c1cccnc1N1CCN(C(=O)Nc2cnc3ccccn3c2=O)CC1, the IC50 is reported as greater than 100 µM. Molecule COc1ccc(CNC(=O)c2cnc3ccccn3c2=O)cc1 has an IC50 greater than 100 µM. Molecule O=C(Nc1cnc2ccc(Cl)cn2c1=O)OCc1ccccn1 has an IC50 greater than 100 µM. O=C(Nc1ncccc1OCc1ccccc1)c1cnc2ccccn2c1=O gave an IC50 of 100 µM. O=C(Nc1cnc2ccc(Cl)cn2c1=O)OCc1cccnc1 showed an IC50 greater than 100 µM.

Tested on: not listed separately
Test: Selectivity index, ratio for IC50 for human HuH7 cells to IC50 for erythrocytic stages of chloroquine-sensitive Plasmodium falciparum 3D7
Format: functional, Huh-7
Conditions: not given
In the case of O=C(NCc1ccc(C(F)(F)F)cc1)c1cnc2ccccn2c1=O, the “Ratio IC50” value is reported as greater than 5.4. For O=C(Nc1cnc2ccccn2c1=O)OCc1cccc(F)c1, the “Ratio IC50” value was greater than 3. In the case of Cc1ccn2c(=O)c(C(=O)NCc3ccc(C(F)(F)F)cc3)cnc2c1, the “Ratio IC50” value is reported as greater than 1.4. In the case of O=C(NCc1ccc(F)cc1F)c1cnc2ccccn2c1=O, the “Ratio IC50” value is reported as greater than 3.3. For O=C(NCc1cccc(C(F)(F)F)c1)c1cnc2ccccn2c1=O, the “Ratio IC50” value was greater than 3.

Tested on: not listed separately
Test: Cytotoxicity against human HuH7 cells after 24 hrs by MTT assay
Format: cell-based
Conditions: Huh-7, 24 h
How it was run: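 Huh-7 cells in DMEM with 10% FBS and gentamicin, seeded at 10⁴ cells per well and left overnight. Compounds added for 24 h at 37 °C, 5% CO2, with 10% DMSO as positive control. MTT added for a further 3 h. Formazan dissolved in DMSO after centrifugation, read at 570 nm. IC50 from dose-response curves.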
With O=C(NCc1ccc(C(F)(F)F)cc1)c1cnc2ccccn2c1=O the IC50 was greater than 200 µM. In the case of O=C(Nc1cnc2ccccn2c1=O)OCc1cccc(F)c1, the IC50 is reported as greater than 100 µM. Molecule Cc1ccn2c(=O)c(C(=O)NCc3ccc(C(F)(F)F)cc3)cnc2c1 has an IC50 greater than 100 µM. Work on O=C(NCc1ccc(F)cc1F)c1cnc2ccccn2c1=O yielded an IC50 greater than 200 µM. With O=C(NCc1cccc(C(F)(F)F)c1)c1cnc2ccccn2c1=O the IC50 was greater than 200 µM.
